Reference: ChEMBL document CHEMBL4689842, “EUbOPEN Chemogenomics Library wave 1” (2021)
Values joined by “and” are separate entries in the source; they are usually repeats but may differ in a detail not shown here. Identical values can stand only once.

System: U2OS
Experiment: Multiplex assay against U2OS
Type: toxicity, cell-based
Settings: human
How it was run: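 Compound was added to live cells that had been stained at seeding with Hoechst33342, BioTracker Green Microtubule Cytoskeleton Dye, MitoTracker Red and Annexin V Alexa Fluor 680, and imaging followed on a CQ1 microscope at 37°C and 5% CO2. CellPathfinder machine-learning gating divided cells into Hoechst high-intensity objects or normal cells, normal cells into healthy, pyknosed or fragmented nuclei, and pyknosed cells into mitotic or apoptotic. Tubulin, mitochondrial-mass and membrane-permeability phenotypes are per cents of healthy-nucleus cells.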

[1] = 12 h, 1 µM, compound concentration 1 uM, replicate 1
[2] = 12 h, 1 µM, compound concentration 1 uM, replicate 2
[3] = 12 h, 10 µM, compound concentration 10 uM, replicate 1
[4] = 12 h, 10 µM, compound concentration 10 uM, replicate 2
[5] = 24 h, 1 µM, compound concentration 1 uM, replicate 1
[6] = 24 h, 1 µM, compound concentration 1 uM, replicate 2
[7] = 24 h, 10 µM, compound concentration 10 uM, replicate 1
[8] = 24 h, 10 µM, compound concentration 10 uM, replicate 2
[9] = 48 h, 10 µM, compound concentration 10 uM, replicate 1
[10] = 48 h, 10 µM, compound concentration 10 uM, replicate 2

In the case of `NC(=O)Nc1cc(-c2cccc(F)c2)sc1C(=O)N[C@H]1CCCNC1` [AZD-7762], the “Population Apoptotic (%)” value [1] is reported as 25%, the “Population Fragmented Nuclei (%)” value [1] is reported as 7% and the “Population Hoechst High Intensity Objects (%)” value [1] is reported as 3%. The “Population Membrane Permeable-Phenotype (%)” value [1] was 9%, the “Population Mitochondria Different-Phenotype (%)” value [1] was 17% and the “Population Mitotic Cells (%)” value [1] was 75%. The “Population Normal (%)” value [1] was 96%, the “Population Pyknosed Nuclei (%)” value [1] was 10% and the “Total Cell Count” value [1] was 157. The “Population Apoptotic (%)” value [2] was 0%, the “Population Fragmented Nuclei (%)” value [2] was 8% and the “Population Healthy Nuclei (%)” value [2] was 81%. The “Population Hoechst High Intensity Objects (%)” value [2] was 15%, the “Population Membrane Permeable-Phenotype (%)” value [2] was 13% and the “Population Mitochondria Different-Phenotype (%)” value [2] was 10%. For the same compound, the “Population Mitotic Cells (%)” value [2] was 100%, the “Population Normal (%)” value [2] was 84% and the “Population Pyknosed Nuclei (%)” value [2] was 9%. The “Population Tubulin-Different-Phenotype (%)” value [2] was 26%, the “Total Cell Count” value [2] was 110 and the “Population Apoptotic (%)” value [3] was 25% and 43%. For the same compound, the “Population Fragmented Nuclei (%)” value [3] was 28%, the “Population Healthy Nuclei (%)” value [3] was 28% and 20% and the “Population Hoechst High Intensity Objects (%)” value [3] was 3% and 12%. The “Population Membrane Permeable-Phenotype (%)” value [3] was 19% and 8%, the “Population Mitochondria Different-Phenotype (%)” value [3] was 15% and 20% and the “Population Mitotic Cells (%)” value [3] was 74% and 56%. The “Population Normal (%)” value [3] was 96% and 87%, the “Population Pyknosed Nuclei (%)” value [3] was 49% and 50% and the “Population Tubulin-Different-Phenotype (%)” value [3] was 17% and 11%. The “Total Cell Count” value [3] was 189 and 194, the “Population Apoptotic (%)” value [4] was 46% and 22% and the “Population Fragmented Nuclei (%)” value [4] was 22% and 25%. The “Population Healthy Nuclei (%)” value [4] was 25% and 32%, the “Population Hoechst High Intensity Objects (%)” value [4] was 5% and 11% and the “Population Membrane Permeable-Phenotype (%)” value [4] was 21% and 20%. The “Population Mitotic Cells (%)” value [4] was 53% and 77%, the “Population Normal (%)” value [4] was 94% and 88% and the “Population Pyknosed Nuclei (%)” value [4] was 52% and 41%. The “Total Cell Count” value [4] was 79 and 84, the “Population Apoptotic (%)” value [5] was 40% and the “Population Fragmented Nuclei (%)” value [5] was 15%. For the same compound, the “Population Healthy Nuclei (%)” value [5] was 52%, the “Population Hoechst High Intensity Objects (%)” value [5] was 6% and the “Population Membrane Permeable-Phenotype (%)” value [5] was 16%. For the same compound, the “Population Mitochondria Different-Phenotype (%)” value [5] was 21%, the “Population Mitotic Cells (%)” value [5] was 60% and the “Population Normal (%)” value [5] was 93%. The “Population Pyknosed Nuclei (%)” value [5] was 32%, the “Population Tubulin-Different-Phenotype (%)” value [5] was 35% and the “Total Cell Count” value [5] was 150. The “Population Apoptotic (%)” value [6] was 37%, the “Population Fragmented Nuclei (%)” value [6] was 7% and the “Population Healthy Nuclei (%)” value [6] was 51%. The “Population Hoechst High Intensity Objects (%)” value [6] was 18%, the “Population Membrane Permeable-Phenotype (%)” value [6] was 7% and the “Population Mitotic Cells (%)” value [6] was 62%. The “Population Normal (%)” value [6] was 81%, the “Population Pyknosed Nuclei (%)” value [6] was 40% and the “Population Tubulin-Different-Phenotype (%)” value [6] was 34%. The “Total Cell Count” value [6] was 97, the “Population Apoptotic (%)” value [7] was 81% and 85% and the “Population Healthy Nuclei (%)” value [7] was 7%. The “Population Hoechst High Intensity Objects (%)” value [7] was 9% and 10%, the “Population Mitochondria Different-Phenotype (%)” value [7] was 46% and 78% and the “Population Mitotic Cells (%)” value [7] was 18% and 14%. For the same compound, the “Population Normal (%)” value [7] was 90% and 89%, the “Population Pyknosed Nuclei (%)” value [7] was 47% and 70% and the “Total Cell Count” value [7] was 185 and 189. The “Population Apoptotic (%)” value [8] was 92% and 70%, the “Population Fragmented Nuclei (%)” value [8] was 16% and 21% and the “Population Healthy Nuclei (%)” value [8] was 16% and 18%. The “Population Hoechst High Intensity Objects (%)” value [8] was 20% and 11%, the “Population Membrane Permeable-Phenotype (%)” value [8] was 100% and 64% and the “Population Mitochondria Different-Phenotype (%)” value [8] was 80% and 57%. For the same compound, the “Population Normal (%)” value [8] was 80% and 88%, the “Population Pyknosed Nuclei (%)” value [8] was 66% and 59% and the “Population Tubulin-Different-Phenotype (%)” value [8] was 90% and 64%. The “Total Cell Count” value [8] was 75 and 84, the “Population Apoptotic (%)” value [9] was 95% and the “Population Fragmented Nuclei (%)” value [9] was 38%. For the same compound, the “Population Healthy Nuclei (%)” value [9] was 1%, the “Population Hoechst High Intensity Objects (%)” value [9] was 15% and the “Population Membrane Permeable-Phenotype (%)” value [9] was 0%. For the same compound, the “Population Mitochondria Different-Phenotype (%)” value [9] was 33%, the “Population Mitotic Cells (%)” value [9] was 4% and the “Population Normal (%)” value [9] was 84%. The “Population Pyknosed Nuclei (%)” value [9] was 59%, the “Population Tubulin-Different-Phenotype (%)” value [9] was 33% and the “Total Cell Count” value [9] was 188. For the same compound, the “Population Apoptotic (%)” value [10] was 100%, the “Population Fragmented Nuclei (%)” value [10] was 16% and the “Population Healthy Nuclei (%)” value [10] was 44%. For the same compound, the “Population Hoechst High Intensity Objects (%)” value [10] was 21%, the “Population Membrane Permeable-Phenotype (%)” value [10] was 100% and the “Population Mitochondria Different-Phenotype (%)” value [10] was 92%. The “Population Mitotic Cells (%)” value [10] was 0%, the “Population Normal (%)” value [10] was 78% and the “Population Pyknosed Nuclei (%)” value [10] was 38%. The “Population Tubulin-Different-Phenotype (%)” value [10] was 96% and the “Total Cell Count” value [10] was 75.
